Data from ChEMBL document CHEMBL4433207, “Novel Isoxazole Derivatives with Potent FXR Agonistic Activity Prevent Acetaminophen-Induced Liver Injury” (ACS Med Chem Lett, 2019).
In brackets after ≈: the same amount, converted by molar mass. Blank lines part the entries; values can stand above or below the compound they belong to. Activity calls are given as the source filed them. The rule behind the calls is not given here.

Tests used:
[1] = target: T1, G-protein coupled bile acid receptor 1 (Homo sapiens) (UniProt Q8TDU6); assay: Agonist activity at human GPBAR1 expressed in HEK293T cells at 10 uM after 18 hrs by cAMP response element driven luciferase reporter gene assay; type: functional, cell-based
T1 sequence (whole entry): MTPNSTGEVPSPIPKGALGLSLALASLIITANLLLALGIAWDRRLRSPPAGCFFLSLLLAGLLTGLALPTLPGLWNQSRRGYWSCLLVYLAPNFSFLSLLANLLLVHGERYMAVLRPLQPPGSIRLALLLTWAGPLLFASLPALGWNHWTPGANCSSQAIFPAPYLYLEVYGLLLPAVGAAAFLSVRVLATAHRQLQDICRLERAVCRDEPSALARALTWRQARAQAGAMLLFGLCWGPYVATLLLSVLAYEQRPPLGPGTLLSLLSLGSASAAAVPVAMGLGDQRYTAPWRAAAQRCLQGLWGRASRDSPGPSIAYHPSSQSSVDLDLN

[2] = target: T2, Peroxisome proliferator-activated receptor gamma (Homo sapiens) (UniProt P37231); assay: Transactivation of Gal4-fused PPARgamma LBD (unknown origin) expressed in HepG2 cells at 10 uM after 18 hrs by dual-glo luciferase assay; type: cell-based
T2 sequence (whole entry): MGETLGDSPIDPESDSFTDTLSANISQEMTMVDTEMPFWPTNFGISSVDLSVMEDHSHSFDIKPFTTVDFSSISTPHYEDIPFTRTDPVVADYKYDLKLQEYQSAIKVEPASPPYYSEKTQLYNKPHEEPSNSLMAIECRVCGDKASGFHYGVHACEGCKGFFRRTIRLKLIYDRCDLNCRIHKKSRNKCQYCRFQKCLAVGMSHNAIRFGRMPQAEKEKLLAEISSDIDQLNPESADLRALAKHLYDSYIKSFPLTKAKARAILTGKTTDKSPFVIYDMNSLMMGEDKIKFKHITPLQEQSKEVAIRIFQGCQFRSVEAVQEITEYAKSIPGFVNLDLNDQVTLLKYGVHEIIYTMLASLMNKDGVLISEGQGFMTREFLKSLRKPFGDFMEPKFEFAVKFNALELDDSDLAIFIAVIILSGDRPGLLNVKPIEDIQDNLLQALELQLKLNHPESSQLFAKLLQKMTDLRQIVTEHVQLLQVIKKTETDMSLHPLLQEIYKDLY

[3] = target: T3, Oxysterols receptor LXR-alpha (Homo sapiens) (UniProt Q13133); assay: Transactivation of Gal4-fused LXRalpha LBD (unknown origin) expressed in HepG2 cells at 10 uM after 18 hrs by dual-glo luciferase assay; type: cell-based
T3 sequence (whole entry): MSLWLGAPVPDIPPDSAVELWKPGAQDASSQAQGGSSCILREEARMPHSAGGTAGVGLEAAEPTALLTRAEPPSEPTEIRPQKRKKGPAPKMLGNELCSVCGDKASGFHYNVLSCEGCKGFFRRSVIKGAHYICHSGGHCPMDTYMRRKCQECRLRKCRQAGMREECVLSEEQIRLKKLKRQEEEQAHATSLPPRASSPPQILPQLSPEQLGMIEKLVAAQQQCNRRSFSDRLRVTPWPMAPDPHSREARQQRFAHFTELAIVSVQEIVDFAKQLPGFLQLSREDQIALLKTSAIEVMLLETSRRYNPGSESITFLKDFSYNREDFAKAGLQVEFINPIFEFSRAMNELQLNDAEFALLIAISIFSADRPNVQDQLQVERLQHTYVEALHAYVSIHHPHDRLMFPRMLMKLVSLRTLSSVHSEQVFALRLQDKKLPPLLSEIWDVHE

[4] = target: T4, Oxysterols receptor LXR-beta (Homo sapiens) (UniProt P55055); assay: Transactivation of Gal4-fused LXRbeta LBD (unknown origin) expressed in HepG2 cells at 10 uM after 18 hrs by dual-glo luciferase assay; type: cell-based
T4 sequence (whole entry): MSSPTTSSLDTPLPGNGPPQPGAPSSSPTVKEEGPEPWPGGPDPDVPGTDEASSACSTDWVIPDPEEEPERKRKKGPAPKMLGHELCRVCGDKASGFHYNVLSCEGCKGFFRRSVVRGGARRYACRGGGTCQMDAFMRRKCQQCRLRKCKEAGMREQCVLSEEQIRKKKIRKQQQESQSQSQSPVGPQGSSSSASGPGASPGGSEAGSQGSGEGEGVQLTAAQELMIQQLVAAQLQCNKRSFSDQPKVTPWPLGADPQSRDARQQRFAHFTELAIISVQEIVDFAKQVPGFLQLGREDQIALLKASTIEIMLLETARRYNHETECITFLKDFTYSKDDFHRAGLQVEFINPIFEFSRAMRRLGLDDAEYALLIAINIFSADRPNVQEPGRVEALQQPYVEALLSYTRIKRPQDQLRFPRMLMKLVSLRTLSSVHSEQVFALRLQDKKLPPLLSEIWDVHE

[5] = Aqueous solubility of compound in phosphate buffer at pH 7.4//MeOH after 24 hrs by LC-MS/MS method; type: physicochemical
[6] = Intrinsic clearance in rat liver microsomes at 1 uM up to 40 mins by LC-MS/MS method; settings: read-out: CLH
[7] = Metabolic stability in rat liver microsomes assessed as compound remaining at 1 uM up to 40 mins by LC-MS/MS method relative to control
[8] = Half life in rat liver microsomes at 1 uM up to 40 mins by LC-MS/MS method
Mus musculus [9] = assay: Hepatoprotective activity against APAP-induced acute liver injury in C57BL/6N mouse assessed as APAP plasma concentration at 30 mg/kg, po administered 45 min after APAP challenge by LC-MS/MS analysis (reference value: 1000 nM); type: functional, organism-based
Outline: (§1)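 C57Bl6 mice given a single 500 mg/kg APAP dose, with test agent at 30 mg/kg; surviving mice sacrificed 24 h later, blood and liver collected. Endpoints: serum AST/ALT, liver H&E histology, hepatic Ugt1a1/Ugt2b1/Sult1a1 mRNA, hepatic GSH, SOD activity and MDA, and plasma APAP, APAP-glucuronide and APAP-sulfate by LC–MS/MS. Mean ± SEM, 5–8 animals per group.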

Mus musculus [10] = assay: In-vivo agonist activity at FXR in C57BL/6N N mouse assessed as upregulation of BSEP mRNA level at 10 mg/kg, po dosed daily via gavage for 3 days by RT-PCR analysis; type: functional, organism-based
Outline: (§2)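 Mice dosed 10 mg/kg daily for 3 days, by gavage or i.p. Total liver RNA analysed by quantitative real-time PCR for SHP or BSEP mRNA, normalized to GAPDH mRNA; mean ± SEM of four mice per group.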

Mus musculus [11] = assay: Hepatoprotective activity against APAP-induced acute liver injury in C57BL/6N mouse assessed as increase in APAP metabolism by measuring increase in APAP-glucuronide level at 30 mg/kg, po administered 45 min after APAP challenge by LC-MS/MS analysis; type: functional, organism-based; outline: as §1
Mus musculus [12] = assay: Hepatoprotective activity against APAP-induced acute liver injury in C57BL/6N mouse assessed as upregulation of UGT2B1 mRNA levels at 30 mg/kg, po administered 45 mins after APAP challenge; type: functional, organism-based; outline: as §1
Mus musculus [13] = assay: Hepatoprotective activity against APAP-induced acute liver injury in C57BL/6N mouse assessed as reduction in lipid peroxidation by measuring MDA levels at 30 mg/kg, po administered 45 mins after APAP challenge; type: functional, organism-based; outline: as §1
Mus musculus [14] = assay: Hepatoprotective activity against APAP-induced acute liver injury in C57BL/6N mouse assessed as reduction in liver necrosis at 30 mg/kg, po administered 45 mins after APAP challenge by H and E staining based microscopic method; type: functional, organism-based; outline: as §1
Mus musculus [15] = assay: Hepatoprotective activity against APAP-induced acute liver injury in C57BL/6N mouse assessed as increase in GSH levels at 30 mg/kg, po administered 45 mins after APAP challenge; type: functional, organism-based; outline: as §1
Mus musculus [16] = assay: In-vivo agonist activity at FXR in C57BL/6N N mouse assessed as upregulation of BSEP mRNA level at 10 mg/kg, ip dosed daily […] for 3 days by RT-PCR analysis; type: functional, organism-based; outline: as §2
Mus musculus [17] = assay: Hepatoprotective activity against APAP-induced acute liver injury in C57BL/6N mouse assessed as increase in SOD levels at 30 mg/kg, po administered 45 mins after APAP challenge; type: functional, organism-based; outline: as §1
Mus musculus [18] = assay: Hepatoprotective activity against APAP-induced acute liver injury in C57BL/6N mouse assessed as increase in APAP metabolism by measuring increase in APAP-sulfate level at 30 mg/kg, po administered 45 min after APAP challenge by LC-MS/MS analysis; type: functional, organism-based; outline: as §1
Mus musculus [19] = assay: In-vivo agonist activity at FXR in C57BL/6N N mouse assessed as upregulation of SHP mRNA level at 10 mg/kg, po dosed daily via gavage for 3 days by RT-PCR analysis; type: functional, organism-based; outline: as §2
Mus musculus [20] = assay: Hepatoprotective activity against APAP-induced acute liver injury in C57BL/6N mouse assessed as reduction in plasma AST levels at 30 mg/kg, po administered 45 mins after APAP challenge; type: functional, organism-based; outline: as §1
Mus musculus [21] = assay: Hepatoprotective activity against APAP-induced acute liver injury in C57BL/6N mouse assessed as upregulation of SULT1A1 mRNA levels at 30 mg/kg, po administered 45 mins after APAP challenge; type: functional, organism-based; outline: as §1
Mus musculus [22] = assay: In-vivo agonist activity at FXR in C57BL/6N N mouse assessed as upregulation of SHP mRNA level at 10 mg/kg, ip dosed daily […] for 3 days by RT-PCR analysis; type: functional, organism-based; outline: as §2
Mus musculus [23] = assay: Hepatoprotective activity against APAP-induced acute liver injury in C57BL/6N mouse assessed as reduction in plasma ALT levels at 30 mg/kg, po administered 45 mins after APAP challenge; type: functional, organism-based; outline: as §1
Mus musculus [24] = assay: Hepatoprotective activity against APAP-induced acute liver injury in C57BL/6N mouse assessed as upregulation of UGT1A1 mRNA levels at 30 mg/kg, po administered 45 mins after APAP challenge; type: functional, organism-based; outline: as §1

Activity [1]: inactive
SMILES: COC(=O)c1cccc(-c2ccc(OCc3c(-c4c(Cl)cccc4Cl)noc3C(C)C)cc2)c1

Activity [1]: inactive
SMILES: COC(=O)c1cccc(OCc2ccc(OCc3c(-c4c(Cl)cccc4Cl)noc3C(C)C)cc2)c1

Activity [1]: inactive
SMILES: COC(=O)c1cccc(OCc2c(-c3c(Cl)cccc3Cl)noc2C(C)C)c1

Activity [1]: inactive
SMILES: CC(C)c1onc(-c2c(Cl)cccc2Cl)c1COc1ccc(COc2ccc(CO)cc2)cc1

Activity [1]: inactive
SMILES: COC(=O)c1ccc(OCc2ccc(OCc3c(-c4c(Cl)cccc4Cl)noc3C(C)C)cc2)cc1

Activity [1]: inactive
SMILES: COC(=O)c1ccc(OCc2c(-c3c(Cl)cccc3Cl)noc2C(C)C)cc1

Activity [1]: inactive
SMILES: CC(C)c1onc(-c2c(Cl)cccc2Cl)c1COc1ccc(-c2cccc(CO)c2)cc1

Activity [1]: inactive
SMILES: CC(C)c1onc(-c2c(Cl)cccc2Cl)c1COc1ccc(-c2cccc(C(=O)O)c2)cc1

Activity [2]: inactive
Activity [3]: inactive
Activity [4]: inactive
Activity [1]: inactive
SMILES: CC(C)c1onc(-c2c(Cl)cccc2Cl)c1COc1ccc(COc2ccc(C(=O)O)cc2)cc1
Cp (Mus musculus [9]): 615 nM
Activity (Mus musculus [10]): Active
Activity (Mus musculus [11]): Active
Activity (Mus musculus [12]): Active
Activity (Mus musculus [13]): Active
Activity (Mus musculus [14]): Active
Activity (Mus musculus [15]): Active
Activity (Mus musculus [16]): Active
Activity (Mus musculus [17]): Active
Activity (Mus musculus [18]): Active
Activity (Mus musculus [19]): Active
Activity (Mus musculus [20]): Active
Activity (Mus musculus [21]): Active
Activity (Mus musculus [22]): Active
Activity (Mus musculus [23]): Active
Activity (Mus musculus [24]): Active

Activity [1]: inactive
SMILES: CC(C)c1onc(-c2c(Cl)cccc2Cl)c1COc1cccc(CO)c1

Activity [1]: inactive
SMILES: CC(C)c1onc(-c2c(Cl)cccc2Cl)c1COc1cccc(C#N)c1

The remaining lines, values behind:

SMILES: CC(C)c1onc(-c2c(Cl)cccc2Cl)c1COc1ccc(COc2cccc(C#N)c2)cc1
Activity [1]: inactive

SMILES: CC(C)c1onc(-c2c(Cl)cccc2Cl)c1COc1ccccc1
Activity [1]: inactive

SMILES: CC(C)c1onc(-c2c(Cl)cccc2Cl)c1COc1ccc(CO)cc1
Activity [1]: inactive

SMILES: CC(C)c1onc(-c2c(Cl)cccc2Cl)c1COc1ccc(S(C)(=O)=O)cc1
Activity [1]: inactive

SMILES: CC(C)c1onc(-c2c(Cl)cccc2Cl)c1COc1ccc(COc2cccc(C(=O)O)c2)cc1
Activity [2]: inactive
Activity [3]: inactive
Activity [4]: inactive
Activity [1]: inactive

SMILES: CC(C)c1onc(-c2c(Cl)cccc2Cl)c1COc1ccc(COc2cccc(CO)c2)cc1
Activity [1]: inactive

SMILES: CC(C)c1onc(-c2c(Cl)cccc2Cl)c1COc1ccc(C(=O)O)cc1
Activity [1]: inactive

SMILES: CC[C@H]1[C@@H](O)[C@@H]2[C@H](CC[C@]3(C)[C@@H]([C@H](C)CCC(=O)O)CC[C@@H]23)[C@@]2(C)CC[C@@H](O)C[C@@H]12 [OBETICHOLIC ACID]
solubility at 24 h [5]: > 200 µM
microsomal CLint at 1 µM [6]: 109 µL/min/mg
remaining at 40 min, 1 µM [7]: 27%
half-life at 1 µM [8]: 21 min

SMILES: CC(C)c1onc(-c2c(Cl)cccc2Cl)c1COc1ccc(COc2ccc(C#N)cc2)cc1
Activity [1]: inactive

SMILES: CC(C)c1onc(-c2c(Cl)cccc2Cl)c1COc1cccc(C(=O)O)c1
Activity [1]: inactive

SMILES: CC(C)c1onc(-c2c(Cl)cccc2Cl)c1COc1ccc(C#N)cc1
Activity [1]: inactive

SMILES: CC(C)c1onc(-c2c(Cl)cccc2Cl)c1COc1ccc(/C=C/c2cccc(C(=O)O)c2)c(Cl)c1
solubility at 24 h [5]: 152 µM (≈ 82.5 µg/mL)
microsomal CLint at 1 µM [6]: 56 µL/min/mg
remaining at 40 min, 1 µM [7]: 48%
Activity (Mus musculus [20]): Active
Activity (Mus musculus [23]): Active
half-life at 1 µM [8]: 41 min
